{"source": "ChEMBL document CHEMBL3774321", "about": "“Systematic diversification of benzylidene heterocycles yields novel inhibitor scaffolds selective for Dyrk1A, Clk1 and CK2” (Eur J Med Chem, 2016)", "key": {"[1]": {"biological_target": "T1, Dual specificity tyrosine-phosphorylation-regulated kinase 1A (Homo sapiens, UniProt Q13627)", "experiment": "Inhibition of tetracycline-inducible EGFP-DYRK1A (unknown origin) expressed in HEK293 cells coexpressing full length human EGFP-tau protein assessed as reduction in tau-Thr212 phosphorylation incubated overnight by immunoblotting assay"}, "[2]": {"biological_target": "T1, Dual specificity tyrosine-phosphorylation-regulated kinase 1A", "experiment": "Inhibition of recombinant human N-terminal His6-tagged DYRK1A catalytic domain expressed in Escherichia coli BL21(DE3) cells using KKISGRLSPIMTEQ-NH2 as substrate incubated for 15 mins in presence of [gamma-32P]ATP"}, "[3]": {"biological_target": "Epidermal growth factor receptor (Homo sapiens, UniProt P00533)", "sequence (P00533 whole entry)": "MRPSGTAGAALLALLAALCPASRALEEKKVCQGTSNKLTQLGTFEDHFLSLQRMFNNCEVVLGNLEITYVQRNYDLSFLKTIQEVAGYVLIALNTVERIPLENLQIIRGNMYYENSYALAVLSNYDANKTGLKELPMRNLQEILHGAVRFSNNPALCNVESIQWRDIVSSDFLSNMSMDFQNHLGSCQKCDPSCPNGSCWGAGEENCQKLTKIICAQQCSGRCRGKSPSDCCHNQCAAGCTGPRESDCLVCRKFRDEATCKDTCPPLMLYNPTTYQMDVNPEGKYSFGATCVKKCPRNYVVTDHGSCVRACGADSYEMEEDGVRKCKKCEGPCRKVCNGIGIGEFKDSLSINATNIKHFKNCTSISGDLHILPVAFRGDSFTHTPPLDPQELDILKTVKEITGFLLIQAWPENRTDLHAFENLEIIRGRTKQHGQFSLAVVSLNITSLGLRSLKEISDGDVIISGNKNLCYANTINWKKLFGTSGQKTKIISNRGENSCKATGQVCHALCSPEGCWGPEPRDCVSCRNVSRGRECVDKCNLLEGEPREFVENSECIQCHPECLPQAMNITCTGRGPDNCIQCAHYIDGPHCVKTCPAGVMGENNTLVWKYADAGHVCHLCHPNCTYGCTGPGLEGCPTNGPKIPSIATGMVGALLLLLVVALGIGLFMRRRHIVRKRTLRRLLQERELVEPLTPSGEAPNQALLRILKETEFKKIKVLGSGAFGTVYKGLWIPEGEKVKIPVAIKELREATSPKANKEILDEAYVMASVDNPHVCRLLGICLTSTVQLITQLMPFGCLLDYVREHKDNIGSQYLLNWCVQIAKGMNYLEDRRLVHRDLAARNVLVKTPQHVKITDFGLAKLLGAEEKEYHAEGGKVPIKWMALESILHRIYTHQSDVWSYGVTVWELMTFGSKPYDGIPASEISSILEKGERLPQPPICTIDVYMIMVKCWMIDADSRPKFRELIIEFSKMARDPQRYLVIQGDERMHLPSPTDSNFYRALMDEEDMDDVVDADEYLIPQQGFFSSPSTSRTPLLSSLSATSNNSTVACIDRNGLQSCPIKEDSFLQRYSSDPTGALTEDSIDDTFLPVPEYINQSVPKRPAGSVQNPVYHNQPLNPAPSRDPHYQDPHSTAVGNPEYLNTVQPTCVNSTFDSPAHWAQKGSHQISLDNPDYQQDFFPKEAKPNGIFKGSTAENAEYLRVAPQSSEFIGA", "experiment": "Inhibition of EGFR (unknown origin) incubated for 15 mins in presence of [gamma-32P]ATP", "conditions": "read-out: IC50; call rule not given here", "summary_of_the_method": "(§1)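 Purified recombinant kinase assayed with 100 μM ATP. Values averaged from at least two independent determinations.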"}, "[4]": {"biological_target": "Phosphatidylinositol 4,5-bisphosphate 3-kinase catalytic subunit alpha isoform (Homo sapiens, UniProt P42336)", "sequence (P42336 whole entry, canonical isoform)": "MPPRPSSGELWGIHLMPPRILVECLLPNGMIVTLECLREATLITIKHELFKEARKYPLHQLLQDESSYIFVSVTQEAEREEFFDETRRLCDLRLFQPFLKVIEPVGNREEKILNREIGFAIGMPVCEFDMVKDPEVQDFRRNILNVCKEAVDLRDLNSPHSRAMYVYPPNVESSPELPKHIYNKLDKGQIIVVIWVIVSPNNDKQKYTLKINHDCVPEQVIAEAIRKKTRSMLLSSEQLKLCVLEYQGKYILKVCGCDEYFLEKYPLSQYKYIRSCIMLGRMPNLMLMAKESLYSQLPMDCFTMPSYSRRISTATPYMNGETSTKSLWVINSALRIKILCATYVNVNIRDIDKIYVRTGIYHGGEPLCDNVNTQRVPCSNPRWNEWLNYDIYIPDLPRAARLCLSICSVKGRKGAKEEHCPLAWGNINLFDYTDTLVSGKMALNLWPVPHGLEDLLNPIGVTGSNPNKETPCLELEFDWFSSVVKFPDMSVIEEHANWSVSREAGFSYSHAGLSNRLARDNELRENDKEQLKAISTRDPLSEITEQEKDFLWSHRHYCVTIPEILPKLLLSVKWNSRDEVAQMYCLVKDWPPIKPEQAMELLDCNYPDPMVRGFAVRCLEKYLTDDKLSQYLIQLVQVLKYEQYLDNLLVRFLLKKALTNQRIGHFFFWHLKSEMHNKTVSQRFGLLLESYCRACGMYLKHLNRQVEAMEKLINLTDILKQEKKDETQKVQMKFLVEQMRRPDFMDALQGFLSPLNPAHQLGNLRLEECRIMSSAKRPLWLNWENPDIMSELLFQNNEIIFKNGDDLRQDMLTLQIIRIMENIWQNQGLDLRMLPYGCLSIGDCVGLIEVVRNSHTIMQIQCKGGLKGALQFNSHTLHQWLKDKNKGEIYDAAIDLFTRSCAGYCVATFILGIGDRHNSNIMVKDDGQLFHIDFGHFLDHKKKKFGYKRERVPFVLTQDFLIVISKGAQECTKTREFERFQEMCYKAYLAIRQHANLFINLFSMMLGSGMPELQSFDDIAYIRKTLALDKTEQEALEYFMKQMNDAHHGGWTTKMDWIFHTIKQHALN", "experiment": "Inhibition of PI3K p110alpha (unknown origin)"}, "Casein kinase II": {"biological_target": "Casein kinase II (Homo sapiens, UniProt P19784+P67870+P68400)", "sequence (P67870 whole entry)": "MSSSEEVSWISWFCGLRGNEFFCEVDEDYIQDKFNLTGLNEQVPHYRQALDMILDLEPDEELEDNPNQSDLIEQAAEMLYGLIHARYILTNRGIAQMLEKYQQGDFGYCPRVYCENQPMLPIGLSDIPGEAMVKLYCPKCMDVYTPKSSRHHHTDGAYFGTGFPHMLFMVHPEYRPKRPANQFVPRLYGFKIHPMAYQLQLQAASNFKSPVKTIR", "sequence (P68400 whole entry)": "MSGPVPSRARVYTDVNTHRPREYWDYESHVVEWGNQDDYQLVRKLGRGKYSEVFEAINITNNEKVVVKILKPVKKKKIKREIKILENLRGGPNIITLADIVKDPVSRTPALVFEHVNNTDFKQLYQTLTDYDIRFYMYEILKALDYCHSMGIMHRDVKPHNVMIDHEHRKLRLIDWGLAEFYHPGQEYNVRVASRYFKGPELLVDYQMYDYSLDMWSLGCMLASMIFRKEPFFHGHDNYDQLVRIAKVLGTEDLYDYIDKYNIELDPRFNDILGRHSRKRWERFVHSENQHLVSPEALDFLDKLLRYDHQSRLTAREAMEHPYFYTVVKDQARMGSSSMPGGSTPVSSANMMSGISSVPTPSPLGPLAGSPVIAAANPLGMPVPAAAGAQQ", "sequence (P19784 whole entry)": "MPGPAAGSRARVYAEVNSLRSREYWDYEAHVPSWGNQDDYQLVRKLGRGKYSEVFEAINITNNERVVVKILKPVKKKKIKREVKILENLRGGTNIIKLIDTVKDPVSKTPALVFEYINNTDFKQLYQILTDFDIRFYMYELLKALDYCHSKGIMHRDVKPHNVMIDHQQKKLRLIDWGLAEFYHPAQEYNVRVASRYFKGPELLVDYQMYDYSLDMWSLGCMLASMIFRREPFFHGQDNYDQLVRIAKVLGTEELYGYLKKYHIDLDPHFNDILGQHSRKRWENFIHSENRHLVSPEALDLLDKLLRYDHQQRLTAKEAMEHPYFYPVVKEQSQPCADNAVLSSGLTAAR", "experiment": "Inhibition of CK2 (unknown origin) using RRRDDDSDDD-NH2 as susbtrate incubated for 15 mins in presence of [gamma-32P]ATP", "type": "protein-complex assay"}, "[5]": {"biological_target": "Dual specificity protein kinase CLK4 (Homo sapiens, UniProt Q9HAZ1)", "experiment": "Inhibition of full length recombinant human GST-tagged CLK4 expressed in baculovirus expression system by lantha screen kinase binding assay", "summary_of_the_method": "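LanthaScreen binding format: test compound competes with an Alexa Fluor-conjugated tracer for the ATP site. IC50 derived from this displacement, not from peptide phosphorylation.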"}, "[6]": {"biological_target": "Dual specificity tyrosine-phosphorylation-regulated kinase 1B (Homo sapiens, UniProt Q9Y463)", "sequence (Q9Y463 whole entry)": "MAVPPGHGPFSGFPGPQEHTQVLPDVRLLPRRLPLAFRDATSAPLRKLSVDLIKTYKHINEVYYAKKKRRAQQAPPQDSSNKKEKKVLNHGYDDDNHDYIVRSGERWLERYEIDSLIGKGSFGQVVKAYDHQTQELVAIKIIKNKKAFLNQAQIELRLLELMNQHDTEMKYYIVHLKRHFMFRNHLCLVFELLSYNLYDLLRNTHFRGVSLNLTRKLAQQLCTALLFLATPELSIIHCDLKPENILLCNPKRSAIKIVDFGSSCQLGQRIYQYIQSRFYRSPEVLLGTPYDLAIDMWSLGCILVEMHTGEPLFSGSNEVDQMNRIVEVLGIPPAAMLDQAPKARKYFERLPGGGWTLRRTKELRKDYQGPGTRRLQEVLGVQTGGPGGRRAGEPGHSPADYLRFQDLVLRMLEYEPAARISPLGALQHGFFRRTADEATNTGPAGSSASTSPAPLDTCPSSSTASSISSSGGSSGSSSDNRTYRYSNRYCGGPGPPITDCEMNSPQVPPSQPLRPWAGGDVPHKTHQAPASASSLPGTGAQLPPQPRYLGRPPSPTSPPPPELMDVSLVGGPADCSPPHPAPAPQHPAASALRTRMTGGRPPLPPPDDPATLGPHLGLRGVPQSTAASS", "experiment": "Inhibition of full length recombinant human GST-tagged DYRK1B expressed in insect cells using KKISGRLSPIMTEQ-NH2 as substrate incubated for 15 mins in presence of [gamma-32P]ATP"}, "[7]": {"biological_target": "Dual specificity protein kinase CLK1 (Homo sapiens, UniProt P49759)", "sequence (P49759 whole entry, the tested form may be a part)": "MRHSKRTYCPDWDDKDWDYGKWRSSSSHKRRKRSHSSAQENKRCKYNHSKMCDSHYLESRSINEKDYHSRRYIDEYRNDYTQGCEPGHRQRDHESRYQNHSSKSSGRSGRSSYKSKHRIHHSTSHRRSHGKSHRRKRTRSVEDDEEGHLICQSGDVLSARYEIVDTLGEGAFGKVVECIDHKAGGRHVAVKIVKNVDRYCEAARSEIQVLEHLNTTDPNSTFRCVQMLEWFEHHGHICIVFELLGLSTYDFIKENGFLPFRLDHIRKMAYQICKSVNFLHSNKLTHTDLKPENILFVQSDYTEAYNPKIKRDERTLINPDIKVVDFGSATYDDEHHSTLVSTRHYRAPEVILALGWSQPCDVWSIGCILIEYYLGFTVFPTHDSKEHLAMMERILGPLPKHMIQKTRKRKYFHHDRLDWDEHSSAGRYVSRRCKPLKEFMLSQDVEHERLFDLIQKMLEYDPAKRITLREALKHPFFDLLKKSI", "experiment": "Inhibition of recombinant human GST-tagged CLK1 catalytic domain (129 to 484 residues) expressed in Escherichia coli using GRSRSRSRSRSRSRSR as substrate incubated for 15 mins in presence of [gamma-32P]ATP", "summary_of_the_method": "(§2)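 Purified recombinant kinase with 100 µM ATP. IC50 values are averages of at least two independent determinations.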"}, "[8]": {"biological_target": "Protein kinase C beta type (Homo sapiens, UniProt P05771)", "sequence (P05771 whole entry)": "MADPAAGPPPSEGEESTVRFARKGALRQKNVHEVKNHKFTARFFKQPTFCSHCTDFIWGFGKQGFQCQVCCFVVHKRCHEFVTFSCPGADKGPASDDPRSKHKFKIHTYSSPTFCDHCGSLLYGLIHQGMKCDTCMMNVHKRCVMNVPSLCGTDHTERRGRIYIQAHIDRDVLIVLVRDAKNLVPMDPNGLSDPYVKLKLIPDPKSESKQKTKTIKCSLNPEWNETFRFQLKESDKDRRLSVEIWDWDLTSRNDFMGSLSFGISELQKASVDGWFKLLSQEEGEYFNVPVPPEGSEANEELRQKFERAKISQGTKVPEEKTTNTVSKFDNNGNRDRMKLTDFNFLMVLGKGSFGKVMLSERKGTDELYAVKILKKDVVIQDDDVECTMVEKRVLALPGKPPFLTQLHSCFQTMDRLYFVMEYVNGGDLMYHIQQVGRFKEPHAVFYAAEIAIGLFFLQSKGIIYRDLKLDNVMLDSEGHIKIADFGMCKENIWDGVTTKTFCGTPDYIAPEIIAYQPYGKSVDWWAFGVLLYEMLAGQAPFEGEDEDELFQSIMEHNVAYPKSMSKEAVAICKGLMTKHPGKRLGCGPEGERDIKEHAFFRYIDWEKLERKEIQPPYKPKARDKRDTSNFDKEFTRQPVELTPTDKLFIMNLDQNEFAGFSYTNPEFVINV", "experiment": "Inhibition of PKCbeta (unknown origin) incubated for 15 mins in presence of [gamma-32P]ATP", "summary_of_the_method": "as §1"}, "[9]": {"biological_target": "T2, Dual specificity tyrosine-phosphorylation-regulated kinase 2 (Homo sapiens, UniProt Q92630)", "T2 sequence (Q92630 whole entry)": "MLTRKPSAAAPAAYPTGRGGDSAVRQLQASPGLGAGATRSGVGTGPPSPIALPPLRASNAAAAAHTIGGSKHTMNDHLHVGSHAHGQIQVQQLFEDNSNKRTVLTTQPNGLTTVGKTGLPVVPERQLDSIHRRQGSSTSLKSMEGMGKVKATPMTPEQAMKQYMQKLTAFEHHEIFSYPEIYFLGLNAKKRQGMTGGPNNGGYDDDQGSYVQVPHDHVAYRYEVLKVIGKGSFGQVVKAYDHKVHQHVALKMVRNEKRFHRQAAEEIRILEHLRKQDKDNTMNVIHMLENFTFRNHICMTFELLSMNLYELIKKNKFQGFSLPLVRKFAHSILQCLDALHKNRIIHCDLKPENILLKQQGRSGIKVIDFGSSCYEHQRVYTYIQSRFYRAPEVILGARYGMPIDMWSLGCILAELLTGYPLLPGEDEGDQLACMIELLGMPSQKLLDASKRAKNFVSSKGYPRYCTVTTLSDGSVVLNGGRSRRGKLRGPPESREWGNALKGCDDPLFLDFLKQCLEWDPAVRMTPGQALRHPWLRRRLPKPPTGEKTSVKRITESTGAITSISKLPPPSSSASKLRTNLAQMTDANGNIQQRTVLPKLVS", "experiment": "Inhibition of recombinant human N-terminal GST-tagged DYRK2 expressed in Escherichia coli BL21(DE3) cells using KKISGRLSPIMTEQ-NH2 as substrate incubated for 15 mins in presence of [gamma-32P]ATP", "conditions": "read-out: IC50", "summary_of_the_method": "as §2"}, "[10]": {"experiment": "Half life in rat plasma at 1 uM by LC-MS/MS analysis", "type": "ADME, cell-free", "summary_of_the_method": "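Pooled heparinized rat plasma incubated with 1 μM compound at 37 °C, sampled at 0, 5, 15, 30, 60 and 120 min. Reaction stopped with 5 volumes cold acetonitrile containing internal standard. Remaining compound quantified by LC-MS/MS. Half-life given as mean of two experiments.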"}, "[11]": {"biological_target": "Serine/threonine-protein kinase haspin (Homo sapiens, UniProt Q8TF76)", "experiment": "Inhibition of Haspin (unknown origin)", "summary_of_the_method": "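Calculated from means of duplicates differing by less than 7%.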"}}}
{"smiles": "O=C1NC(=S)S/C1=C\\c1ccc2ncsc2c1", "values": [{"measurement": "IC50", "setting": "[1]", "value": 2100, "unit": "nM"}, {"measurement": "IC50", "setting": "[2]", "value": 40, "unit": "nM"}, {"measurement": "IC50", "setting": "[3]", "value": "> 10000", "unit": "nM"}, {"measurement": "IC50", "setting": "[4]", "value": 2.2, "unit": "nM"}, {"measurement": "IC50", "setting": "Casein kinase II", "value": 60, "unit": "nM"}, {"measurement": "IC50", "setting": "[5]", "value": 31.8, "unit": "nM"}, {"measurement": "IC50", "setting": "[6]", "value": 70, "unit": "nM"}, {"measurement": "IC50", "setting": "[7]", "value": 100, "unit": "nM"}, {"measurement": "IC50", "setting": "[8]; read-out: IC50", "value": 9200, "unit": "nM"}, {"measurement": "IC50", "setting": "[9]", "value": 200, "unit": "nM"}, {"measurement": "half-life at 1 µM", "setting": "[10]", "value": 1.68, "unit": "h"}, {"measurement": "IC50", "setting": "[11]", "value": 255, "unit": "nM"}]}
{"smiles": "O=C1OCC/C1=C\\c1ccc2ncsc2c1", "values": [{"measurement": "IC50", "setting": "[1]", "value": 200, "unit": "nM"}, {"measurement": "IC50", "setting": "[2]", "value": 130, "unit": "nM"}, {"measurement": "IC50", "setting": "[3]", "value": "> 10000", "unit": "nM"}, {"measurement": "IC50", "setting": "Casein kinase II", "value": "> 10000", "unit": "nM"}, {"measurement": "IC50", "setting": "[6]", "value": 1050, "unit": "nM"}, {"measurement": "IC50", "setting": "[7]", "value": "> 10000", "unit": "nM"}, {"measurement": "IC50", "setting": "[8]", "value": "Not Active"}, {"measurement": "IC50", "setting": "[9]", "value": 60, "unit": "nM"}, {"measurement": "half-life at 1 µM", "setting": "[10]", "value": 3.1, "unit": "h"}]}
{"smiles": "O=C1NC(=S)S/C1=C\\c1ccc2ncccc2c1", "values": [{"measurement": "IC50", "setting": "[1]", "value": 1400, "unit": "nM"}, {"measurement": "IC50", "setting": "[2]", "value": 20, "unit": "nM"}, {"measurement": "IC50", "setting": "[3]", "value": "> 10000", "unit": "nM"}, {"measurement": "IC50", "setting": "[4]", "value": 2.6, "unit": "nM"}, {"measurement": "IC50", "setting": "Casein kinase II", "value": 40, "unit": "nM"}, {"measurement": "IC50", "setting": "[5]", "value": 17.8, "unit": "nM"}, {"measurement": "IC50", "setting": "[6]", "value": 60, "unit": "nM"}, {"measurement": "IC50", "setting": "[7]", "value": 200, "unit": "nM"}, {"measurement": "IC50", "setting": "[8]; read-out: IC50", "value": "> 10000", "unit": "nM"}, {"measurement": "IC50", "setting": "[9]", "value": 60, "unit": "nM"}, {"measurement": "IC50", "setting": "[11]", "value": 259, "unit": "nM"}]}
{"smiles": "CC1C/C(=C\\c2ccc3c(c2)CCO3)C(=O)O1", "note": "(configuration not stated)", "values": [{"measurement": "IC50", "setting": "[1]", "value": 2100, "unit": "nM"}, {"measurement": "IC50", "setting": "[2]", "value": 170, "unit": "nM"}, {"measurement": "IC50", "setting": "[3]", "value": "> 10000", "unit": "nM"}, {"measurement": "IC50", "setting": "[4]", "value": 650, "unit": "nM"}, {"measurement": "IC50", "setting": "Casein kinase II", "value": "> 10000", "unit": "nM"}, {"measurement": "IC50", "setting": "[6]", "value": 2640, "unit": "nM"}, {"measurement": "IC50", "setting": "[7]", "value": "> 10000", "unit": "nM"}, {"measurement": "IC50", "setting": "[8]", "value": "Not Active"}, {"measurement": "IC50", "setting": "[9]", "value": 430, "unit": "nM"}, {"measurement": "half-life at 1 µM", "setting": "[10]", "value": "> 2", "unit": "h"}]}
